Data from ChEMBL document CHEMBL1629563, “Pharmacokinetic and safety evaluation of BILR 355, a second-generation nonnucleoside reverse transcriptase inhibitor, in healthy volunteers” (Antimicrob Agents Chemother, 2008).

Key:
[1] = test system: Homo sapiens; experiment: Toxicity in healthy human assessed as occurrence of nausea at 100 mg, po administered as single dose relative to control; format: organism-based; settings: in vivo
[2] = test system: Homo sapiens; experiment: Toxicity in healthy human assessed as occurrence of migraine at 1 mg, po administered as single dose relative to control; format: organism-based; settings: in vivo
[3] = test system: Homo sapiens; experiment: Toxicity in healthy human assessed as occurrence of increase in alanine aminotransferase level at 50 mg, po administered as single dose relative to control; format: organism-based; settings: in vivo
[4] = test system: Homo sapiens; experiment: Toxicity in healthy human assessed as occurrence of neurological eyelid disorder at 5 mg, po administered as single dose relative to control; format: organism-based; settings: in vivo
[5] = test system: Homo sapiens; experiment: Toxicity in healthy human assessed as occurrence of palpitations at 5 mg, po administered as single dose relative to control; format: organism-based; settings: in vivo
[6] = test system: Homo sapiens; experiment: Toxicity in healthy human assessed as occurrence of palpitations at 50 mg, po administered as single dose relative to control; format: organism-based; settings: in vivo
[7] = Apparent oral clearance in healthy human at 50 mg, po administered as single dose coadministered with 100 mg of ritonavir; format: ADME, organism-based; settings: in vivo
Procedure, shortened: (§1)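 Healthy male volunteers, fasted. Ritonavir 100 mg given 10 h before and again together with single oral BILR 355 in PEG solution. EDTA plasma sampled predose to 144 h. LC-MS/MS assay after protein precipitation. Noncompartmental analysis, AUC by linear up/log down trapezoidal rule; Vss = CL/F·(MRTp.o. − 1/Ka).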

[8] = Apparent oral clearance in healthy human at 75 mg, po administered as single dose coadministered with 100 mg of ritonavir; format: ADME, organism-based; settings: in vivo; procedure, shortened: as §1
[9] = Mean residence time in healthy human at 5 mg, po administered as single dose coadministered with 100 mg of ritonavir; format: ADME, organism-based; settings: in vivo
[10] = Apparent volume of distribution in terminal phase in healthy human at 12.5 mg, po administered as single dose coadministered with 100 mg of ritonavir; format: ADME, organism-based; settings: in vivo, read-out: Vz/F
Procedure, shortened: (§2)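 Healthy male volunteers, fasted overnight, got one oral dose of BILR 355 in PEG solution with 200 ml water. Ritonavir 100 mg was given 10 h before and again with the dose. Plasma was sampled (EDTA) from predose to 144 h and assayed by validated LC-MS/MS. Cmax and Vz/F came from noncompartmental analysis. Vss/F = CL/F·(MRTp.o. − 1/Ka), with Ka from compartmental modelling.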

[11] = Apparent volume of distribution at steady state in healthy human at 25 mg, po administered as single dose coadministered with 100 mg of ritonavir; format: ADME, organism-based; settings: in vivo, read-out: Vss/F; procedure, shortened: as §2
[12] = Drug excretion in healthy human urine assessed as unchanged drug at 25 mg, po administered as single dose coadministered with 100 mg of ritonavir by high-pressure liquid chromatography-tandem mass spectrometry/mass spectrometry method; format: ADME, organism-based; settings: read-out: Drug uptake
Procedure, shortened: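 Ritonavir 100 mg was given 10 h before and with one oral dose of BILR 355 in PEG solution. Urine was collected by weight as predose blank, then 0-6, 6-24 and 24-72 h, stored at −20°C and assayed by LC-MS/MS. fe = unchanged drug excreted (Ae) as a percentage of dose. Line 50: high-fat breakfast 30 min before dosing.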

[13] = test system: Homo sapiens; experiment: Ratio of AUC (0 to infinity) in human at 12.5 mg, po in presence of 100 mg of ritonavir to AUC (0 to infinity) in human at 12.5 mg, po; format: ADME, organism-based; settings: in vivo
[14] = test system: Homo sapiens; experiment: Toxicity in healthy human assessed as occurrence of frequent bowel movements at 100 mg, po administered as single dose relative to control; format: organism-based; settings: in vivo
[15] = AUC (0 to infinity) in healthy human at 50 mg, po administered as single dose; format: ADME, organism-based; design: dose 50 mg, time infinity, route oral; settings: plasma
Procedure, shortened: (§3)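 Healthy male volunteers, six active plus two placebo per dose group, single oral dose in PEG solution with 200 ml water after overnight fast; breakfast 60 to 90 min post-dose. EDTA plasma sampled predose to 144 h. Assayed by validated LC-MS/MS after protein precipitation. Noncompartmental analysis, AUC by linear up/log down trapezoidal rule; Vss = CL/F·(MRTp.o. − 1/Ka).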

[16] = AUC (0 to last) in healthy human at 100 mg, po administered as single dose; format: ADME, organism-based; design: dose 100 mg, time 0 - last, route oral; settings: plasma; procedure, shortened: as §3
[17] = Apparent oral clearance in healthy human at 50 mg, po administered as single dose; format: ADME, organism-based; settings: in vivo; procedure, shortened: as §3
[18] = Apparent oral clearance in healthy human at 100 mg, po administered as single dose; format: ADME, organism-based; settings: in vivo; procedure, shortened: as §3
[19] = Mean residence time in healthy human at 12.5 mg, po administered as single dose; format: ADME, organism-based; settings: in vivo
[20] = Mean residence time in healthy human at 25 mg, po administered as single dose; format: ADME, organism-based; settings: in vivo
[21] = Mean residence time in healthy human at 75 mg, po administered as single dose; format: ADME, organism-based; settings: in vivo
[22] = Apparent volume of distribution in terminal phase in healthy human at 50 mg, po administered as single dose; format: ADME, organism-based; settings: in vivo, read-out: Vz/F
Procedure, shortened: (§4)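 Single fasting oral dose of BILR 355 in PEG solution with 200 ml tap water, given to healthy males. Standard breakfast came 60-90 min after the dose. EDTA plasma was sampled predose to 144 h, stored below −18°C and assayed by LC-MS/MS after protein precipitation. Noncompartmental analysis gave Vz/F. Vss/F = CL/F·(MRTp.o. − 1/Ka), with Ka from compartmental modelling.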

[23] = Apparent volume of distribution in terminal phase in healthy human at 75 mg, po administered as single dose; format: ADME, organism-based; settings: in vivo, read-out: Vz/F; procedure, shortened: as §4
[24] = Apparent volume of distribution in terminal phase in healthy human at 100 mg, po administered as single dose; format: ADME, organism-based; settings: in vivo, read-out: Vz/F; procedure, shortened: as §4
[25] = Apparent volume of distribution at steady state in healthy human at 25 mg, po administered as single dose; format: ADME, organism-based; settings: in vivo, read-out: Vss/F; procedure, shortened: as §3
[26] = Renal clearance in healthy human at 50 mg, po administered as single dose by high-pressure liquid chromatography-tandem mass spectrometry/mass spectrometry method; format: ADME, organism-based, Kidney; settings: in vivo, read-out: CL_renal (converted)
[27] = AUC (0 to infinity) in healthy human at 12.5 mg, po administered as single dose coadministered with 100 mg of ritonavir; format: ADME, organism-based; design: dose 12.5 mg, route oral, time infinity; settings: plasma; procedure, shortened: as §1
[28] = AUC (0 to infinity) in healthy human at 50 mg, po administered as single dose coadministered with 100 mg of ritonavir; format: ADME, organism-based; design: dose 50 mg, time infinity, route oral; settings: plasma; procedure, shortened: as §1
[29] = Cmax in healthy human at 12.5 mg, po administered as single dose coadministered with 100 mg of ritonavir by high-pressure liquid chromatography-tandem mass spectrometry/mass spectrometry method; format: ADME, organism-based; design: dose 12.5 mg, route oral; settings: in vivo; procedure, shortened: as §2
[30] = Tmax in healthy human at 5 mg, po administered as single dose coadministered with 100 mg of ritonavir; format: ADME, organism-based; settings: in vivo
[31] = Half life in healthy human at 12.5 mg, po administered as single dose coadministered with 100 mg of ritonavir; format: ADME, organism-based; settings: in vivo
[32] = test system: Homo sapiens; experiment: Toxicity in healthy human assessed as occurrence of headache at 5 mg, po administered as single dose relative to control; format: organism-based; settings: in vivo
[33] = test system: Homo sapiens; experiment: Toxicity in healthy human assessed as occurrence of headache at 25 mg, po administered as single dose relative to control; format: organism-based; settings: in vivo
[34] = test system: Homo sapiens; experiment: Toxicity in healthy human assessed as occurrence of headache at 100 mg, po administered as single dose relative to control; format: organism-based; settings: in vivo
[35] = test system: Homo sapiens; experiment: Toxicity in healthy human assessed as occurrence of nausea at 12.5 mg, po administered as single dose relative to control; format: organism-based; settings: in vivo

Q: For CCN1c2ncc(CCOc3cc[n+]([O-])c4ccccc34)cc2C(=O)N(C)c2cccnc21 [BILR 355], which Activity [1] is on record?
A: 0%

Q: What about the Activity [2] of the same compound?
A: 0%

Q: What about the Activity [3] of the same compound?
A: 0%

Q: And the Activity [4]?
A: 0%

Q: And the Activity [5]?
A: 0%

Q: And the Activity [6]?
A: 0%

Q: And the CL/F [7]?
A: 131 mL/min

Q: What about the CL/F [8] of the same compound?
A: 106 mL/min

Q: And the MRT [9]?
A: 24.8 h

Q: And the Vd/F [10]?
A: 149 L

Q: And the Vd/F [11]?
A: 102 L

Q: What about the dose excreted [12] of the same compound?
A: 6.62%

Q: What about the Ratio [13] of the same compound?
A: 31

Q: And the Activity [14]?
A: 0%

Q: What about the AUC(0-inf) [15] of the same compound?
A: 419 ng·h/mL

Q: And the AUC(0-t) [16]?
A: 1300 ng·h/mL

Q: What about the CL/F [17] of the same compound?
A: 2150 mL/min

Q: What about the CL/F [18] of the same compound?
A: 1320 mL/min

Q: What about the MRT [19] of the same compound?
A: 6.12 h

Q: What about the MRT [20] of the same compound?
A: 4.52 h

Q: And the MRT [21]?
A: 2.95 h

Q: What about the Vd/F [22] of the same compound?
A: 460 L

Q: What about the Vd/F [23] of the same compound?
A: 832 L

Q: And the Vd/F [24]?
A: 213 L

Q: What about the Vd/F [25] of the same compound?
A: 914 L

Q: What about the CL renal [26] of the same compound?
A: 9.15 mL/min

Q: And the AUC(0-inf) [27]?
A: 1960 ng·h/mL

Q: What about the AUC(0-inf) [28] of the same compound?
A: 6800 ng·h/mL

Q: And the Cmax [29]?
A: 74.1 ng/mL

Q: And the Tmax [30]?
A: 5.71 h

Q: What about the half-life [31] of the same compound?
A: 15.9 h

Q: And the Activity [32]?
A: 0%

Q: What about the Activity [33] of the same compound?
A: 16.7%

Q: And the Activity [34]?
A: 0%

Q: What about the Activity [35] of the same compound?
A: 0%
